Results of several laboratories.
Each line is one published result; the experiments were not run side by side.

| Structure (SMILES) | test | system | conditions | endpoint | value |
| --- | --- | --- | --- | --- | --- |
| CCCC(CCC)C(=O)OCC1(CO)C/C(=C\c2ccc(C(F)(F)F)cc2)C(=O)O1 (centres unmarked) | general toxicity | nude mouse | intraperitoneal | MTD | 12 mg/kg/day |
| C=C1C[C@H](O)[C@H](Br)C(C)(C)[C@@]12CCC(C)=C(Cl)C2 | general toxicity | female CD-1 mouse | intraperitoneal, single dose | MTD | 65 mg/kg |
| CC[C@H](C)[C@H](NC(=O)[C@H](Cc1ccccc1)NC(=O)[C@H](Cc1ccc(O)cc1)NC(=O)[C@@H]1CCCN1C(=O)[C@@H](N)Cc1ccc(O)cc1)C(=O)N1CCC[C@H]1C(=O)N[C@@H](CC(C)C)C(=O)NCC(=O)NCC(=O)N[C@H](CCCCN)C(=O)N[C@@H](CCC(=O)O)C(=O)N[C@H](C(=O)N[C@@H](CC(N)=O)C(=O)N[C@@H](CC(C)C)[C@@H](O)CC(=O)N[C@H](C(=O)N[C@@H](C)C(=O)N[C@@H](CCC(=O)O)C(=O)N1CCC[C@@H]1C(=O)N[C@@H](CCCCNC(=O)CCC(=O)O[C@H]1CC[C@@]2(C)C(=CC[C@H]3[C@@H]4CC[C@H]([C@H](C)CCCC(C)C)[C@@]4(C)CC[C@@H]32)C1)C(N)=O)C(C)C)C(C)C |  | aqueous buffer | pH 6.5 | thermodynamic solubility | < 1 µg/mL |
| C[C@]12CCCN1CC1=NNC(=O)c3cc(F)cc4[nH]c2c1c34 |  | male Sprague-Dawley rat, brain | intravenous, 1 mg/kg | unbound tissue/plasma ratio | 0.134 |
| O=C(NCCN1CCCC1)c1cc(-c2ccc(CN3CCOCC3)cc2)nc2ccc(F)cc12 |  | male beagle dog, blood | oral, 3 mg/kg | Tmax | 4 h |
| CC[C@H](C)[C@H](NC(=O)[C@H](Cc1ccccc1)NC(=O)[C@H](Cc1ccc(O)cc1)NC(=O)[C@@H]1CCCN1C(=O)[C@@H](N)Cc1ccc(O)cc1)C(=O)N[C@H](CCCCN)C(=O)N[C@@H](CC(C)C)C(=O)NCC(=O)N[C@H](CCCCN)C(=O)NCC(=O)N[C@@H](CCC(=O)O)C(=O)N[C@H](C(=O)N[C@@H](CC(N)=O)C(=O)N[C@@H](CC(C)C)[C@@H](O)CC(=O)N[C@H](C(=O)N[C@@H](C)C(=O)N[C@@H](CCC(=O)O)C(=O)N1CCC[C@@H]1C(=O)N[C@@H](CCCCNC(=O)CCC(=O)O[C@H]1CC[C@@]2(C)C(=CC[C@H]3[C@@H]4CC[C@H]([C@H](C)CCCC(C)C)[C@@]4(C)CC[C@@H]32)C1)C(N)=O)C(C)C)C(C)C |  | aqueous buffer | pH 6.5 | thermodynamic solubility | 55 µg/mL |
| CC(C)S(=O)(=O)c1ccc(S(=O)(=O)N2CCC[C@@H](C(=O)N3CCC(F)(F)CC3)C2)cc1 | general toxicity | mouse | oral | MTD | 10 mg/kg |
| Cc1cc(Nc2ccc(S(F)(F)(F)(F)F)cc2)n2nc(C(C)(F)F)nc2n1 | general toxicity | mouse | oral, multiple doses | MTD | > 200 mg/kg |
| CC[C@H](C)[C@H](NC(=O)[C@H](CO)NC(=O)[C@H](CCCNC(=N)N)NC(C)=O)C(=O)N[C@H]1CSSC[C@@H](C(=O)N[C@H](C(N)=O)[C@@H](C)O)NC(=O)[C@H](CCCNC(=N)N)NC(=O)[C@H](Cc2c[nH]cn2)NC(=O)[C@H](C)NC(=O)CNC(=O)[C@H](Cc2c[nH]c3ccccc23)NC(=O)[C@H](CC(=O)O)NC(=O)[C@H](CCC(N)=O)NC(=O)[C@H](Cc2cn(C)c3ccccc23)NC(=O)[C@H](C(C)C)NC1=O | absorbance | water |  | thermodynamic solubility | > 500 µM |
| CC[C@@H]1CN(C(=O)NCC(F)(F)F)C[C@@H]1c1cnc2cnc3[nH]ccc3n12 |  | beagle dog, plasma | oral, 1 mg/kg, single dose | MRT(0-inf) | 11.6 h |
| Cn1nc(C(F)(F)F)cc1-c1ccc(OCc2ccc(Cl)cc2)c(-c2cc(C(F)(F)F)cc(C(F)(F)F)c2)c1O | general toxicity | CD-1 mouse | oral | MTD | 240 mg/kg/day |
| CC[C@H](C)[C@H](NC(=O)[C@H](Cc1ccccc1)NC(=O)[C@H](Cc1ccc(O)cc1)NC(=O)[C@@H]1CCCN1C(=O)[C@@H](N)Cc1ccc(O)cc1)C(=O)N1CCC[C@H]1C(=O)N[C@@H](CC(C)C)C(=O)NCC(=O)N[C@H](CCCCN)C(=O)NCC(=O)N[C@@H](CCC(=O)O)C(=O)N[C@H](C(=O)N[C@@H](CC(N)=O)C(=O)N[C@@H](CC(C)C)[C@@H](O)CC(=O)N[C@H](C(=O)N[C@@H](C)C(=O)N[C@@H](CCC(=O)O)C(=O)N1CCC[C@@H]1C(=O)N[C@@H](CCCCNC(=O)CCC(=O)O[C@H]1CC[C@@]2(C)C(=CC[C@H]3[C@@H]4CC[C@H]([C@H](C)CCCC(C)C)[C@@]4(C)CC[C@@H]32)C1)C(N)=O)C(C)C)C(C)C |  | aqueous buffer | pH 6.5 | thermodynamic solubility | 11 µg/mL |
| N#C[C@@]1(c2ccc3c(N)ncnn23)O[C@H](CO)[C@@H](O)[C@H]1O |  | dog, plasma | intravenous, 2 mg/kg | MRT(0-inf) | 3.93 h |
| CCn1c(=O)c(-c2cc(NC(=O)Nc3ccccc3)c(F)cc2Br)cc2cnc(NC)cc21 |  | beagle dog, plasma | oral, 5 mg/kg, single dose | Tmax | 2.25 h |
